Assay results taken from ChEMBL document CHEMBL1134451, “Synthesis, cytotoxicity, and antitumor activity of copper(II) and iron(II) complexes of (4)N-azabicyclo[3.2.2]nonane thiosemicarbazones derived from acyl diazines” (J Med Chem, 2001).
Blank lines part the entries; values can stand above or below the compound they belong to.

Assays:
HT-29 [1] = test: Cytotoxic activity against colon adenocarcinoma (HT-29) cell line; assay type: functional, cell-based, Homo sapiens
In short: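 HT-29 colon adenocarcinoma cells in McCoy's 5A with 10% FCS, glutamine and penicillin/streptomycin, about 10 000 cells/well. After a 4 h preincubation, cells were exposed to compound (DMSO up to 0.5% final) for 72 h at 37 °C, 5% CO2. Readout was SRB assay. IC50 from dose-response curves; mean of at least three independent experiments run in duplicate.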

CCRF-CEM = test: Cytotoxic activity against human acute lymphoblastic leukemia (CCRF-CEM) cell line; assay type: functional, cell-based
[2] = (§1) Percentage of cells in G1 cell cycle phase of lymphoma cells after 48 hr treatment; assay type: functional, Homo sapiens
[3] = (§2) Percentage of cells in G2-M cell cycle phase of lymphoma cells after 24 hr treatment; assay type: functional, Homo sapiens
[4] = Inhibition of cell proliferation in Burkitt's lymphoma cells; assay type: functional, cell-based, Homo sapiens
[5] = Inhibition of [14C]-cytidine incorporation into DNA in Burkitt''s lymphoma cells; assay type: functional, cell-based, Homo sapiens
In short: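 Intact exponentially growing Burkitt's lymphoma cells, (1-2)×10^6/mL, incubated with compound at 37 °C for 90 min, then 0.7 μCi [14C]cytidine added. Cells TCA-precipitated and RNase-treated in Tris-HCl pH 8 for 2 h at 37 °C, then reprecipitated with TCA. Pellet dissolved in NaOH and counted by scintillation. IC50 is the mean of two experiments run in duplicate.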

[6] = (§3) Percentage of cells in G1 cell cycle phase of lymphoma cells after 24 hr treatment; assay type: functional, Homo sapiens
[7] = (§4) Percentage of cells in G2-M cell cycle phase of lymphoma cells after 48 hr treatment; assay type: functional, Homo sapiens
[8] = (§5) Percentage of cells in S cell cycle phase of lymphoma cells after 48 hr treatment; assay type: functional, Homo sapiens
[9] = Ratio of IC50 values was calculated by IC50 cytidine incorporation/IC50 cell proliferation; assay type: functional
In short: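 Ratio of the [14C]cytidine-incorporation IC50 to the cell-proliferation IC50, both measured in Burkitt's lymphoma cells.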

[10] = (§6) Percentage of cells in S cell cycle phase of lymphoma cells after 24 hr treatment; assay type: functional, Homo sapiens
PAXF546 = test: Inhibition of cell proliferation of human pancreas PAXF546 tumor xenograft in colony forming assay; assay type: functional, cell-based
CXF1103 = test: Inhibition of cell proliferation of human colon CXF1103 tumor xenograft in colony forming assay; assay type: functional, cell-based
MEXF276L = test: Inhibition of cell proliferation of human melanoma MEXF276L tumor xenograft in colony forming assay; assay type: functional, cell-based
MX1 = test: Inhibition of cell proliferation of human breast MXI tumor xenograft in colony forming assay; assay type: functional, cell-based
PAXF736 = test: Inhibition of cell proliferation of human pancreas PAXF736 tumor xenograft in colony forming assay; assay type: functional, cell-based
LXFS538 = test: Inhibition of cell proliferation of human lung small cell LXFS538 tumor xenograft in colony forming assay; assay type: functional, cell-based
LXFL 529 = test: Inhibition of cell proliferation of human lung large cell LXFL529 tumor xenograft in colony forming assay; assay type: functional, cell-based
HT-29 [11] = test: Inhibition of cell proliferation of human colon HT-29X tumor xenograft in colony forming assay; assay type: functional, cell-based
CXF280 = test: Inhibition of cell proliferation of human colon CXF280 tumor xenograft in colony forming assay; assay type: functional, cell-based
MEXF989 = test: Inhibition of cell proliferation of human melanoma MEXF989 tumor xenograft in colony forming assay; assay type: functional, cell-based
MCF7 = test: Inhibition of cell proliferation of human breast MCF7X tumor xenograft in colony forming assay; assay type: functional, cell-based
lymphoma [12] = test: as §1; assay type: functional; details: Homo sapiens
lymphoma [13] = test: as §2; assay type: functional; details: Homo sapiens
lymphoma [14] = test: as §3; assay type: functional; details: Homo sapiens
[15] = Mean IC50 value of the compound; assay type: functional
In short: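 Geometric mean of clonogenic soft-agar IC50 values across the tumor xenografts tested: 10 raised to the mean of log IC50 over all xenografts.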

lymphoma [16] = test: as §4; assay type: functional; details: Homo sapiens
lymphoma [17] = test: as §5; assay type: functional; details: Homo sapiens
lymphoma [18] = test: as §6; assay type: functional; details: Homo sapiens
OVXF1353 cell line = test: Inhibition of cell proliferation of human ovary OVXF1353 tumor xenograft in colony forming assay; assay type: functional, cell-based, Female gonad
CXF158 = test: Inhibition of cell proliferation of human colon CXF158 tumor xenograft in colony forming assay; assay type: functional, cell-based
OVXF1023 cell line = test: Inhibition of cell proliferation of human ovary OVXF1023 tumor xenograft in colony forming assay; assay type: functional, cell-based, Female gonad
RXF 423 = test: Inhibition of cell proliferation of human renal RXF423 tumor xenograft in colony forming assay; assay type: functional, cell-based

Compound: C/C(=N\N=C(/S)N1CC2CCC(CC2)C1)c1ccncn1
- IC50 (HT-29 [1]; Homo sapiens, HT-29): 50 nM
- IC50 (CCRF-CEM; Homo sapiens, CCRF-CEM): 20 nM

Compound: C/C(=N\N=C(/S)N1CC2CCC(CC2)C1)c1cnccn1
- IC50 (HT-29 [1]; Homo sapiens, HT-29): 11 nM
- IC50 (CCRF-CEM; Homo sapiens, CCRF-CEM): 11 nM

Compound: Copper(II) Complex
- IC50 (HT-29 [1]; ht-29): 1510 nM
- IC50 (CCRF-CEM; ccrf-cem): 300 nM

Compound: N-[(1E)-1-(6-methylpyridazin-3-yl)ethylidene]-3-azabicyclo[3.2.2]nonane-3-carbohydrazonothioic acid.chloro Cu(II)complex
- IC50 (HT-29 [1]; ht-29): 870 nM
- IC50 (CCRF-CEM; ccrf-cem): 130 nM

Compound: N-[(1E)-1-pyrazin-2-ylethylidene]-3-azabicyclo[3.2.2]nonane-3-carbohydrazonothioic acid.chloro Cu(II)complex
- IC50 (HT-29 [1]; ht-29): < 10 nM
- IC50 (CCRF-CEM; ccrf-cem): < 10 nM

Compound: N-[(1E)-1-pyrimidin-4-ylethylidene]-3-azabicyclo[3.2.2]nonane-3-carbohydrazonothioic acid.chloro Cu(II)complex
- IC50 (HT-29 [1]; ht-29): < 10 nM
- IC50 (CCRF-CEM; ccrf-cem): < 10 nM

Now from value to compound, other results behind:

- IC50 [5]: 37200 nM
Compound: NC(=O)NO [HYDROXYUREA]
- Activity [2]: 21.27%
- Activity [3]: 11.9%
- IC50 ([4]; Homo sapiens): 140000 nM
- Activity [6]: 48.2%
- Activity [7]: 19.52%
- Activity [8]: 45.1%
- IC50 ratio [9]: 0.26
- Activity [10]: 38.22%

- IC50 [5]: 180 nM
- IC50 (HT-29 [11]): 0.85 nM
- IC50 (MCF7): 0.21 nM
Compound: N-[(1E)-1-(3-methylpyrazin-2-yl)ethylidene]-3-azabicyclo[3.2.2]nonane-3-carbohydrazonothioic acid.chloro Cu(II)complex [listing 1 of 2 here]
- IC50 (PAXF546): 0.56 nM
- IC50 (CXF1103): < 0.1 nM
- IC50 [4]: 6 nM
- IC50 (MEXF276L): 36 nM
- IC50 (MX1): 5 nM
- IC50 (PAXF736): < 0.1 nM
- IC50 (LXFS538): 0.22 nM
- IC50 (LXFL 529): < 0.1 nM
- IC50 (CXF280): < 0.1 nM
- IC50 (CCRF-CEM; ccrf-cem): 6 nM
- IC50 (MEXF989): 3 nM

- Mean IC50 [15]: 0.37 nM
Compound: N-[(1E)-1-(3-methylpyrazin-2-yl)ethylidene]-3-azabicyclo[3.2.2]nonane-3-carbohydrazonothioic acid.chloro Cu(II)complex [listing 2 of 2 here]
- Activity (lymphoma [12]): 49.3%
- Activity (lymphoma [13]): 17%
- Activity (lymphoma [14]): 51.9%
- Activity (lymphoma [16]): 9.81%
- Activity (lymphoma [17]): 29.8%
- IC50 ratio [9]: 30
- Activity (lymphoma [18]): 22.8%

- IC50 [5]: 2970 nM
- IC50 (HT-29 [11]): 1 nM
- IC50 (MCF7): < 0.1 nM
Compound: N-[(1E)-1-(5-methylpyrazin-2-yl)ethylidene]-3-azabicyclo[3.2.2]nonane-3-carbohydrazonothioic acid.chloro Cu(II)complex [listing 1 of 2 here]
- IC50 (PAXF546): 0.2 nM
- IC50 (CXF1103): < 0.1 nM
- IC50 (OVXF1353 cell line): 24 nM
- IC50 [4]: 6 nM
- IC50 (MEXF276L): 14 nM
- IC50 (HT-29 [1]; ht-29): 4 nM
- IC50 (MX1): 4 nM
- IC50 (PAXF736): < 10 nM
- IC50 (LXFL 529): < 0.1 nM
- IC50 (CXF158): 0.13 nM
- IC50 (CXF280): < 0.1 nM
- IC50 (CCRF-CEM; ccrf-cem): 5 nM
- IC50 (MEXF989): 0.7 nM
- IC50 (OVXF1023 cell line): 10 nM
- IC50 (RXF 423): 4 nM

- Mean IC50 [15]: 0.37 nM
Compound: N-[(1E)-1-(5-methylpyrazin-2-yl)ethylidene]-3-azabicyclo[3.2.2]nonane-3-carbohydrazonothioic acid.chloro Cu(II)complex [listing 2 of 2 here]
- Activity (lymphoma [12]): 52.7%
- Activity (lymphoma [13]): 19.9%
- Activity (lymphoma [14]): 53.1%
- Activity (lymphoma [16]): 17.7%
- Activity (lymphoma [17]): 29.4%
- IC50 ratio [9]: 495
- Activity (lymphoma [18]): 25.9%

- IC50 [5]: 210 nM
- IC50 (HT-29 [11]): 5 nM
- IC50 (MCF7): 0.2 nM
Compound: N-[(1E)-1-(6-methylpyrimidin-4-yl)ethylidene]-3-azabicyclo[3.2.2]nonane-3-carbohydrazonothioic acid.chloro Cu(II)complex [listing 1 of 2 here]
- IC50 (PAXF546): 3 nM
- IC50 (CXF1103): 0.11 nM
- IC50 (OVXF1353 cell line): 19 nM
- IC50 (HT-29 [1]; ht-29): 4 nM
- IC50 (MX1): 14 nM
- IC50 (PAXF736): 15 nM
- IC50 (LXFL 529): < 0.1 nM
- IC50 (CXF158): 2 nM
- IC50 (CXF280): 0.2 nM
- IC50 (CCRF-CEM; ccrf-cem): 10 nM
- IC50 (MEXF989): 0.84 nM
- IC50 (OVXF1023 cell line): 15 nM
- IC50 (RXF 423): 26 nM

- Mean IC50 [15]: 1 nM
Compound: N-[(1E)-1-(6-methylpyrimidin-4-yl)ethylidene]-3-azabicyclo[3.2.2]nonane-3-carbohydrazonothioic acid.chloro Cu(II)complex [listing 2 of 2 here]
- Activity (lymphoma [12]): 59.2%
- Activity (lymphoma [13]): 13.6%
- Activity (lymphoma [14]): 64.5%
- Activity (lymphoma [16]): 11.4%
- Activity (lymphoma [17]): 21.5%
- IC50 ratio [9]: 11.7
- Activity (lymphoma [18]): 21.7%
